Assay results of several laboratories.
Target: Tyrosine-protein kinase Lyn (LYN, Homo sapiens, UniProt P07948)

Compound | test | setting | quantity | result
Cn1c2c(c3ccc(Cl)c(Cl)c31)C(C#N)C1(CCNCC1)NC2=O (racemic) | thermal stability, DSF | 10 µM | ΔTm | 0.2 °C
CN(C)C(=O)Cn1cc(-c2nc(C3(c4ccc(-c5cnc(N)nc5)cc4)CC3)no2)cn1 | cell-free assay, competition with immobilised ligand | 1 µM | remaining binding | 79%
Cc1ccc(C(=O)Nc2ccc(CN3CCN(C)CC3)c(C(F)(F)F)c2)cc1C#Cc1cnc2cccnn12 | enzyme activity, inhibitor | 23.5 nM | remaining activity | 0.65%
CNCc1ccccc1-c1csc([C@H](C)Nc2nc(C)nc3cc(OC)c(OC)cc23)c1 | cell-free assay, competition with immobilised ligand | 1 µM | remaining binding | 100%
O=c1cc(-c2cccc3c2Sc2ccccc2S3)oc(N2CCOCC2)c1 | enzyme activity, inhibitor | 0.5 µM | remaining activity | 106%
CNCc1ccc(-c2cc(-c3nc(-c4ccc(S(=O)(=O)C(C)C)cc4)cnc3N)on2)cc1 | enzyme activity, inhibitor | 2 µM | inhibition | 53%
Cn1c2c(Cl)c(Cl)ccc2c2cc[nH]c(=O)c21 | thermal stability, DSF | 10 µM | ΔTm | 0 °C
CC(C)c1ccc(NC(=O)c2cccs2)c(-c2nc3ccccc3[nH]c2=O)c1 | enzyme activity, inhibitor | 1 µM | activity vs control | 83%
CC1(C)NC(=O)c2[nH]c3c(Cl)c(Cl)ccc3c2C1C#N (stereo not drawn) | thermal stability, DSF | 10 µM | ΔTm | 0.2 °C
COc1cc2c(N3CCN(C(=O)Nc4ccc(OC(C)C)cc4)CC3)ncnc2cc1OCCCN1CCCCC1 | cell-free assay | 0.5 µM | remaining signal | 95.6%
CCOC(=O)c1cc2cc(-c3cc(C(=O)NCc4ccc(C(=O)O)cc4)nn3C)ccc2[nH]1 | cell-free assay, competition with immobilised ligand | 0.1 µM | remaining binding | 100%
C=CC(=O)Nc1cc(Nc2nccc(Nc3cc(Cl)c(F)cc3C(C)(C)O)n2)c(OC)cc1N1CC[C@@H](N(C)C)C1 | enzyme activity, inhibitor | 1 µM | inhibition | 44%
Cn1c2c(c3ccc(Cl)c(Cl)c31)C(C#N)C(C)(C)NC2=O (stereo not drawn) | thermal stability, DSF | 10 µM | ΔTm | 0.1 °C
COc1cc(Cl)c(C(=O)N[C@@H](CN[C@H]2CC[C@@H](N)CC2)Cc2ccc(C#N)cc2)cc1-c1ccc(CN[C@H](C)c2ccc(C)cc2)o1 | enzyme activity, inhibitor | 1 µM | remaining activity | 90%
Clc1ccc(Nc2nnc(Cc3ccncc3)c3ccccc23)cc1 | cell-free assay | 0.5 µM | remaining signal | 91.8%
CCN(CC)c1ccc(C2=NNC(=O)CC2C)cc1[N+](=O)[O-] (stereo not drawn) | enzyme activity, inhibitor | 10 µM | remaining activity | 114%
Cc1ccc(Nc2nccc(N(C)c3ccc4c(C)n(C)nc4c3)n2)cc1S(N)(=O)=O | enzyme activity, inhibitor | 0.5 µM | remaining activity | 52.1%
CC(C)(O)c1cncc(-c2nc3ccc(F)cc3n2C2CC2)c1 | cell-free assay, competition with immobilised ligand | 1 µM | remaining binding | 100%

Compound | test | setting | quantity | result
Cc1cc(NC(=O)c2cccc3cc(-c4cccc5[nH]nc(N)c45)ccc23)ccc1F | enzyme activity, inhibitor | 0.1 µM | activity vs control | 88%
Cn1c2c(Cl)c(Cl)ccc2c2cn[nH]c(=O)c21 | thermal stability, DSF | 10 µM | ΔTm | -0.1 °C
Cc1ccc(C(=O)NCc2ccsc2)cc1C#Cc1cn(C(C)C)c2ncnc(N)c12 | enzyme activity, inhibitor | 1 µM | activity vs control | 0%
O=C1c2ccccc2-c2n[nH]c3cccc1c23 | enzyme activity, inhibitor | 0.5 µM | activity vs control | 97%
CNC(=O)c1cc2c(Oc3ccc(NC(=O)C4(C(=O)Nc5ccc(F)cc5)CC4)cc3)ccnc2cc1OC | enzyme activity, inhibitor, radiometric | 1 µM | inhibition | 99%
CC(=O)c1c(NS(C)(=O)=O)c2cc(-c3ccc(Cl)cc3)c(-c3ccc(Cl)cc3Cl)nc2n(C)c1=O | cell-free assay, competition with immobilised ligand | 1 µM | remaining binding | 100%
Cc1sc(C(=O)NC2COC2)cc1-n1cc(NC(=O)Nc2c(F)cccc2Cl)cn1 | enzyme activity, inhibitor | 10 µM | remaining activity | 106%
CN(C)S(=O)(=O)c1ccc2c(c1)/C(=C/c1cc3c([nH]1)CCCC3)C(=O)N2 | cell-free assay | 0.5 µM | remaining signal | 16.2%
CNC(=O)c1cc(Oc2ccc(NC(=O)Nc3ccc(Cl)c(C(F)(F)F)c3)cc2)ccn1 | enzyme activity, inhibitor | 0.3 µM | inhibition | 10%
Cc1c(NC(=O)c2cc(C(N)=O)nc3cc(F)ccc23)c(C(F)(F)F)nn1Cc1ccc(C#N)cc1 | cell-free assay, competition with immobilised ligand | 1 µM | remaining binding | 100%
Nc1ncnc2occ(-c3ccc(NC(=O)Nc4cc(C(F)(F)F)ccc4F)cc3)c12 | enzyme activity, inhibitor | 20 µM | remaining activity | 1.4%
C[C@H](NC(=O)c1cnc2n1[C@](C)(Cc1ccc(C#N)cc1)C(=O)N2c1cc(Cl)c(F)c(Cl)c1)C(=O)NC1(c2ccccn2)CC1 | cell-free assay, competition with immobilised ligand | 1 µM | remaining binding | 100%
CCN(CC)CCNC(=O)c1c(C)[nH]c(/C=C2\C(=O)Nc3ccc(F)cc32)c1C | enzyme activity, inhibitor | 0.3 µM | inhibition | 42%
CCN(CC)CCNC(=O)c1c(C)[nH]c(/C=C2\C(=O)Nc3ccc(Cl)cc32)c1C | enzyme activity, inhibitor | 0.5 µM | remaining activity | 6.34%
Cn1c2c(c3ccc(Cl)c(Cl)c31)C(C#N)C1(CCN(C(=O)OC(C)(C)C)CC1)NC2=O (racemic) | thermal stability, DSF | 10 µM | ΔTm | 0 °C
CS(=O)(=O)c1cc(C2(NC(=O)c3cncc4c3cnn4-c3ccc(F)cc3)CC2)ccn1 | cell-free assay, competition with immobilised ligand | 1 µM | remaining binding | 100%
CCC1(CC)NC(=O)c2c(c3ccc(Cl)c(Cl)c3n2C)C1C#N (stereo not drawn) | thermal stability, DSF | 10 µM | ΔTm | -0.3 °C
CC(C)(C)c1nc(-c2cccc(NS(=O)(=O)c3c(F)cccc3F)c2F)c(-c2ccnc(N)n2)s1 | enzyme activity, inhibitor, radiometric | 1 µM | remaining activity | 51%
